18 molecules from ChEMBL document CHEMBL1125140, “Synthesis and in vivo antitumor activity of 2-amino-9H-purine-6-sulfenamide, -sulfinamide, and -sulfonamide and related purine ribonucleosides” (1990) can be followed below.

Assay type in all cases: functional, Mus musculus
The test system of assay [1] is L1210. Kind of assay: Percentage of L1210 cells killed was determined in L1210 Inoculated mice at a dose of 22 mg/kg after a single treatment. The procedure, abridged: (§1)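 BDF1 female mice (~18 g) inoculated ip on day 0 with 1 × 10⁶ L1210 leukemia cells. Single ip bolus 24 h later, prepared just before use and given in 0.01 mL/g body weight (mg/kg dose = 10 × solubility in mg/mL; water, or Me₂SO if insoluble). Six mice per group. Percent of viable leukemia cells killed estimated from inoculum size versus life span data.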

Assay [2] relates to L1210. Kind of assay: Post inoculation lifespan was determined in L1210 Inoculated mice at a dose of 22 mg/Kg after a single treatment. Summed up: (§2)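 BDF1 female mice (~18 g) received 1 × 10⁶ L1210 cells ip on day 0, then one ip bolus at 24 h in 0.01 mL/g (dose = 10 × solubility in mg/mL; water, or Me₂SO if insoluble). Controls got 0.9% NaCl. Six mice per treatment group. %T/C = mean life span of treated / mean life span of controls × 100. Deaths assigned to leukemia or toxicity from timing and necropsy.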

Assay [3] deals with L1210. Kind of assay: Percentage of L1210 cells killed was determined in L1210 Inoculated mice at a dose of 173 mg/kg after a single treatment. Summed up:
as §1

Assay [4] relates to L1210. Description: Post inoculation lifespan was determined in L1210 Inoculated mice at a dose of 173 mg/Kg after a single treatment. The procedure, abridged: as §2
The test system of assay [5] is L1210. Kind of assay: Percentage of L1210 cells killed was determined in L1210 Inoculated mice at a dose of 104 mg/kg after a single treatment. The procedure, abridged:
as §1

Assay [6] has as its system L1210. Kind of assay: Post inoculation lifespan was determined in L1210 Inoculated mice at a dose of 104 mg/Kg. The procedure, abridged:
as §2

The test system of assay [7] is L1210. Description: Percentage of L1210 cells killed was determined in L1210 Inoculated mice at a dose of 37 mg/kg after a single treatment. Summed up:
as §1

For assay [8], the system named is L1210. Kind of assay: Post inoculation lifespan was determined in L1210 Inoculated mice at a dose of 37 mg/Kg after a single treatment. Summed up:
as §2

The test system of assay [9] is L1210. Kind of assay: Percentage of L1210 cells killed was determined in L1210 Inoculated mice at a dose of 62 mg/kg after a single treatment. Summed up: as §1
The subject of assay [10] is L1210. Kind of assay: Post inoculation lifespan was determined in L1210 Inoculated mice at a dose of 62 mg/Kg. Summed up: as §2
Assay [11] has as its system L1210. Description: Percentage of L1210 cells killed was determined in L1210 Inoculated mice at a dose of 480 mg/kg after a single treatment. Summed up:
as §1

Assay [12] deals with L1210. Kind of assay: Post inoculation lifespan was determined in L1210 Inoculated mice at a dose of 480 mg/Kg after a single treatment. Summed up: as §2
Assay [13] relates to L1210. Description: Percentage of L1210 cells killed was determined in L1210 Inoculated mice at a dose of 13 mg/kg after a single treatment. The procedure, abridged:
as §1

The test system of assay [14] is L1210. Description: Post inoculation lifespan was determined in L1210 Inoculated mice at a dose of 13 mg/Kg after a single treatment. Summed up: as §2
Assay [15] relates to L1210. Kind of assay: Post inoculation lifespan was determined in L1210 Inoculated mice at a dose of 62 mg/Kg after a single treatment. The procedure, abridged: as §2
Assay [16] deals with L1210. Description: Post inoculation lifespan was determined in L1210 Inoculated mice at a dose of 104 mg/Kg after a single treatment. Summed up: as §2
Assay [17] relates to L1210. Description: Percentage of L1210 cells killed was determined in L1210 Inoculated mice at a dose of 8.1 mg/kg after a single treatment. Summed up: as §1
In assay [18] the test system is L1210. Kind of assay: Post inoculation lifespan was determined in L1210 Inoculated mice at a dose of 8.1 mg/Kg after a single treatment. Summed up: as §2

Broadly, the T/C is the ratio of treated to control. For the molecule `CC(=O)OC[C@H]1O[C@@H](n2cnc3c([S+](N)[O-])nc(N)nc32)[C@H](OC(C)=O)[C@@H]1OC(C)=O` (stereo partly specified), the Activity in the assay on L1210 [1] is 0%. The T/C with L1210 [2] stood at 99%.

For `NS(=O)(=O)c1ncnc2c1ncn2[C@@H]1O[C@H](CO)[C@@H](O)[C@H]1O`, the Activity in the assay with L1210 [3] is given as 98.36%. The molecule further registered a T/C with L1210 [4] of 147%.

The molecule `NS(=O)(=O)c1[nH]cnc2ncnc1-2` displayed an Activity in the assay with L1210 [5] of 95.48%. In the assay with L1210 [6], the T/C came out at 134%.

`Nc1nc(S(N)(=O)=O)c2[nH]cnc2n1` returned an Activity in the assay on L1210 [1] of 20.78%. The molecule further returned a T/C in the assay with L1210 [2] of 103%.

In turn, `Nc1nc([S+](N)[O-])c2[nH]cnc2n1` (stereo unspecified) yielded an Activity with L1210 [1] of 67.94%. This molecule also displayed a T/C in the assay on L1210 [2] of 113%.

Molecule `NSc1[nH]c(N)nc2ncnc1-2` showed an Activity with L1210 [7] of 99.04%. In the assay with L1210 [8], this molecule displayed a T/C of 159%.

`O=S(=O)(F)c1[nH]cnc2ncnc1-2`: the Activity with L1210 [9] turned out to be 73.54%. Also, the T/C in the assay with L1210 [10] was found to be 115%.

For the molecule `NSc1ncnc2c1ncn2C1O[C@H](CO)[C@@H](O)[C@H]1O` (stereo partly specified), the Activity in the assay on L1210 [11] turned out to be 97.82%. This molecule also had a T/C in the assay on L1210 [12] of 149%.

The molecule `C[C@H]1OC(n2cnc3c(SN)nc(N)nc32)[C@H](O)[C@@H]1O` (stereo partly specified) returned an Activity in the assay on L1210 [13] of 95.9%. This molecule displayed a T/C in the assay with L1210 [14] of 136%.

Turning to `Nc1nc(S(N)(=O)=O)c2ncn(C3O[C@H](CO)[C@@H](O)[C@H]3O)c2n1` (stereo partly specified), the Activity in the assay on L1210 [9] worked out at 92.4%. Besides, the T/C in the assay with L1210 [15] was 128%.

`NSc1nc(N)nc2c1ncn2C1O[C@H](CO)[C@@H](O)[C@H]1O` (stereo partly specified) had an Activity with L1210 [1] of 99.84%. Besides, the T/C in the assay on L1210 [2] was 170%.

In turn, `C[C@H]1OC(n2cnc3c(S(N)(=O)=O)nc(N)nc32)[C@H](O)[C@@H]1O` (stereo partly specified) yielded an Activity with L1210 [11] of 94.38%. Further, the T/C in the assay with L1210 [12] was found to be 130%.

`C[C@H]1OC(n2cnc3c(S)nc(N)nc32)[C@H](O)[C@@H]1O` (stereo partly specified) gave an Activity with L1210 [7] of 99.82%. Also, the T/C in the assay on L1210 [8] came to 169%.

With `Nc1nc([S+](N)[O-])c2ncn(C3O[C@H](CO)[C@@H](O)[C@H]3O)c2n1` (stereo partly specified), the Activity in the assay on L1210 [3] was 99.8%. In addition, in the assay on L1210 [4], the T/C amounted to 167%.

In the assay with L1210 [9], `N[S+]([O-])c1ncnc2c1ncn2C1O[C@H](CO)[C@@H](O)[C@H]1O` (stereo partly specified) came in with an Activity of 70.87%. Moreover, the T/C with L1210 [15] is 114%.

Consider `C[C@H]1OC(n2cnc3c([S+](N)[O-])nc(N)nc32)[C@H](O)[C@@H]1O` (stereo partly specified), for which the Activity in the assay with L1210 [5] is 99.87%. This molecule also had a T/C in the assay with L1210 [16] of 172%.

Consider `Nc1nc(=S)c2ncn([C@@H]3O[C@H](CO)[C@@H](O)[C@H]3O)c2[nH]1` [THIOGUANOSINE], for which the Activity in the assay with L1210 [17] is reported as 98.41%. The same molecule displayed a T/C with L1210 [18] of 147%.

Molecule `OC[C@H]1O[C@@H](n2cnc3c(S)ncnc32)[C@H](O)[C@@H]1O` [THIOINOSINE] displayed an Activity in the assay on L1210 [3] of 98.36%. The same molecule gave a T/C with L1210 [4] of 150%.
